In brackets after ≈: the same amount, converted by molar mass. Activity calls are given as the source filed them. The calls are words filed in the database; no cut-off is given here.
Legend:
[1] = Hemolytic activity against rabbit erythrocytes after 60 mins by spectrophotometric analysis; assay type: ADME, cell-based, Oryctolagus cuniculus, Erythrocyte
[2] = Partition coefficient, log P of the compound by HPLC analysis; assay type: physicochemical; details: octanol/water
In short: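 Partition coefficient measured by HPLC following OECD guidelines for the testing of chemicals.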

[3] = Selectivity ratio of HC50 for rabbit erythrocyte to MIC99 for Staphylococcus aureus ATCC 29213; assay type: functional
[4] = Dissociation constant, pKa of the compound; assay type: physicochemical
[5] = test system: Staphylococcus aureus; assay: Antibacterial activity against Staphylococcus aureus ATCC 29213 after 20 to 22 hrs by CLSI broth macro-dilution method; assay type: functional
[6] = Selectivity ratio of HC50 for rabbit erythrocyte to MIC99 for methicillin-resistant Staphylococcus aureus clinical isolate DM21455; assay type: functional
[7] = test system: Staphylococcus aureus; assay: Antibacterial activity against methicillin-resistant Staphylococcus aureus clinical isolate DM21455 after 20 to 22 hrs by CLSI broth macro-dilution method; assay type: functional
[8] = test system: Staphylococcus aureus; assay: Antibacterial activity against methicillin-resistant Staphylococcus aureus DM21455 assessed as log reduction in CFU at 0.5 X MIC to 4 X MIC after 24 hrs by surface-spread plate method relative to control; assay type: functional
[9] = test system: Staphylococcus aureus; assay: Antibacterial activity against methicillin-resistant Staphylococcus aureus DM21595 assessed as log reduction in CFU at 0.5 X MIC to 4 X MIC after 24 hrs by surface-spread plate method relative to control; assay type: functional
[10] = test system: Staphylococcus aureus; assay: Antibacterial activity against methicillin-resistant Staphylococcus aureus DM09808R assessed as log reduction in CFU at 0.5 X MIC to 4 X MIC after 24 hrs by surface-spread plate method relative to control; assay type: functional
[11] = test system: Staphylococcus aureus; assay: Antibacterial activity against methicillin-resistant Staphylococcus aureus ATCC […] after 20 to 22 hrs by CLSI broth macro-dilution method; assay type: functional
[12] = test system: Staphylococcus aureus; assay: Antibacterial activity against methicillin-resistant Staphylococcus aureus DM21595 obtained from wound isolate after 20 to 22 hrs by CLSI broth macro-dilution method; assay type: functional
[13] = test system: Staphylococcus aureus; assay: Antibacterial activity against methicillin-resistant Staphylococcus aureus ATCC 700699 assessed as log reduction in CFU at 0.5 X MIC to 4 X MIC after 24 hrs by surface-spread plate method relative to control; assay type: functional
[14] = Toxicity against New Zealand White rabbit corneal epithelium assessed as effect on wound closure at 50 ug/ml by Slit lamp photography relative to control; assay type: tissue-based, Oryctolagus cuniculus, Cornea; details: in vivo
In short: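 A 5 mm corneal epithelial abrasion was made with a sterile trephine and the epithelium removed with a mini blade. Eyes were treated with saline, vancomycin 50 μg/mL, or agent 50 μg/mL. Wound closure was tracked over time from fluorescein-stained photographs of defect size.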

[15] = test system: Staphylococcus aureus; assay: Antibacterial activity against methicillin-resistant Staphylococcus aureus DR42412 obtained from sputum isolate after 20 to 22 hrs by CLSI broth macro-dilution method; assay type: functional
[16] = test system: Staphylococcus aureus; assay: Antibacterial activity against methicillin-resistant Staphylococcus aureus DM42412 assessed as log reduction in CFU at 0.5 X MIC to 4 X MIC after 24 hrs by surface-spread plate method relative to control; assay type: functional
[17] = test system: Staphylococcus aureus; assay: Antibacterial activity against methicillin-resistant Staphylococcus aureus DM09808R obtained from eye isolate after 20 to 22 hrs by CLSI broth macro-dilution method; assay type: functional
[18] = test system: Staphylococcus aureus; assay: Antibacterial activity against methicillin-resistant Staphylococcus aureus DM42412 assessed as log reduction in CFU at 0.5 X MIC to 4 X MIC after 8 hrs by surface-spread plate method relative to control; assay type: functional, organism-based
[19] = test system: Staphylococcus aureus; assay: Antibacterial activity against methicillin-resistant Staphylococcus aureus DM21455 assessed as log reduction in CFU at 0.5 X MIC to 4 X MIC after 8 hrs by surface-spread plate method relative to control; assay type: functional, organism-based
[20] = test system: Staphylococcus aureus; assay: Antibacterial activity against methicillin-resistant Staphylococcus aureus ATCC 700699 assessed as log reduction in CFU at 0.5 X MIC to 4 X MIC after 8 hrs by surface-spread plate method relative to control relative to control; assay type: functional, organism-based
[21] = test system: Staphylococcus aureus; assay: Antibacterial activity against methicillin-resistant Staphylococcus aureus DM09808R assessed as log reduction in CFU at 0.5 X MIC to 4 X MIC after 8 hrs by surface-spread plate method relative to control; assay type: functional, organism-based
[22] = test system: Staphylococcus aureus; assay: Antibacterial activity against methicillin-resistant Staphylococcus aureus DM21595 assessed as log reduction in CFU at 0.5 X MIC to 4 X MIC after 8 hrs by surface-spread plate method relative to control; assay type: functional, organism-based
[23] = test system: Staphylococcus aureus; assay: Antimicrobial activity against Staphylococcus aureus assessed as disruption of bacterial membrane at 10 uM by SYTOX green uptake assay; assay type: functional, organism-based
In short: (§1)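 S. aureus DM4001 treated with 10 μM agent and incubated with the membrane-impermeant nucleic-acid dye SYTOX Green. Permeabilization was read as increased fluorescence intensity and confirmed by fluorescence microscopy counting green-stained cells.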

[24] = test system: Staphylococcus aureus; assay: Antimicrobial activity against in Staphylococcus aureus assessed as disruption of bacterial membrane at 10 uM by fluorescence microscopy; assay type: functional, organism-based; in short: as §1
[25] = test system: Klebsiella pneumoniae; assay: Antibacterial activity against Klebsiella pneumoniae ATCC 10031 after 20 to 22 hrs by CLSI broth macro-dilution method; assay type: functional
[26] = test system: Pseudomonas aeruginosa; assay: Antibacterial activity against Pseudomonas aeruginosa ATCC 27853 after 20 to 22 hrs by CLSI broth macro-dilution method; assay type: functional

Row | SMILES | HC50 at 1 h [1] [µM] | logP ([2]; read-out: logP) | Selectivity ratio [3] | pKa [4] | MIC99 [5] [µg/mL] | Selectivity ratio [6] | MIC99 [7] [µg/mL] | further results
1 | CCN(CC)CCCCCOc1cc2oc3cc(OCCCCCN(CC)CC)c(OC)c(CC=C(C)C)c3c(=O)c2c(O)c1CC=C(C)C | 14 | 7.55 | 9 | 11 | 1.56 (≈ 2.25 µM) | 18 | 0.78 (≈ 1.13 µM) | –
2 | CN[C@H](CC(C)C)C(=O)N[C@H]1C(=O)N[C@@H](CC(N)=O)C(=O)N[C@H]2C(=O)N[C@H]3C(=O)N[C@H](C(=O)N[C@H](C(=O)O)c4cc(O)cc(O)c4-c4cc3ccc4O)[C@H](O)c3ccc(c(Cl)c3)Oc3cc2cc(c3O[C@@H]2O[C@H](CO)[C@@H](O)[C@H](O)[C@H]2O[C@H]2C[C@](C)(N)[C@H](O)[C@H](C)O2)Oc2ccc(cc2Cl)[C@H]1O [VANCOMYCIN] | – | – | – | – | – | – | 0.78 (≈ 0.538 µM) | FC [8]: 3; FC [9]: 3; FC [10]: 3; MIC [11]: 6.25 µg/mL (≈ 4.31 µM); MIC [12]: 0.39 µg/mL (≈ 0.269 µM); FC [13]: 3; Activity [14]: Non-toxic; MIC [15]: 0.78 µg/mL (≈ 0.538 µM); FC [16]: 3; MIC [17]: 0.39 µg/mL (≈ 0.269 µM)
3 | CCN(CC)CCCCCCOc1cc2oc3cc(OCCCCCCN(CC)CC)c(OC)c(CC=C(C)C)c3c(=O)c2c(O)c1CC=C(C)C | 26.5 | 8.39 | 17 | 11 | 1.56 (≈ 2.16 µM) | 17 | 1.56 (≈ 2.16 µM) | –
4 | CCN(CC)CCCOc1cc2oc3cc(OCCCN(CC)CC)c(OC)c(CC=C(C)C)c3c(=O)c2c(O)c1CC=C(C)C | 16.3 | 6.27 | 20.9 | 11 | 0.78 (≈ 1.22 µM) | 41.7 | 0.39 (≈ 0.612 µM) | –
5 | CCCCCCCCCC(=O)N[C@@H](Cc1c[nH]c2ccccc12)C(=O)N[C@H](CC(N)=O)C(=O)N[C@@H](CC(=O)O)C(=O)N[C@@H]1C(=O)NCC(=O)N[C@@H](CCCN)C(=O)N[C@@H](CC(=O)O)C(=O)N[C@H](C)C(=O)N[C@@H](CC(=O)O)C(=O)NCC(=O)N[C@H](CO)C(=O)N[C@@H]([C@H](C)CC(=O)O)C(=O)N[C@@H](CC(=O)c2ccccc2N)C(=O)O[C@@H]1C | – | – | – | – | – | – | 0.78 (≈ 0.481 µM) | Activity [18]: inactive; Activity [19]: inactive; Activity [20]: inactive; MIC [11]: 0.78 µg/mL (≈ 0.481 µM); MIC [12]: 0.78 µg/mL (≈ 0.481 µM); MIC [15]: 0.195 µg/mL (≈ 0.12 µM); Activity [21]: inactive; MIC [17]: 0.195 µg/mL (≈ 0.12 µM); Activity [22]: inactive
6 | COc1c(OCCCCN2CCOCC2)cc2oc3cc(OCCCCN4CCOCC4)c(CC=C(C)C)c(O)c3c(=O)c2c1CC=C(C)C | > 200 | 5.42 | – | 8.36 | > 200 | – | > 200 | –
7 | COc1c(OCCCCn2cncn2)cc2oc3cc(OCCCCn4cncn4)c(CC=C(C)C)c(O)c3c(=O)c2c1CC=C(C)C | > 200 | – | – | 2.2 | > 200 | – | > 200 | logP [2]: 11.08
8 | COc1c(OCCCCBr)cc2oc3cc(OCCCCBr)c(CC=C(C)C)c(O)c3c(=O)c2c1CC=C(C)C | > 200 | – | – | – | > 200 | – | > 200 | Activity [23]: inactive; Activity [24]: inactive
9 | COc1c(O)cc2oc3cc(O)c(CC=C(C)C)c(O)c3c(=O)c2c1CC=C(C)C [MANGOSTIN] | 9 | 6.75 | 5.77 | – | 1.56 (≈ 3.8 µM) | 5.77 | 1.56 (≈ 3.8 µM) | MIC [25]: > 200 µg/mL; MIC [26]: > 200 µg/mL
10 | COc1c(OCCCCN2CCCCC2)cc2oc3cc(OCCCCN4CCCCC4)c(CC=C(C)C)c(O)c3c(=O)c2c1CC=C(C)C | 19.3 | 6.93 | 24.7 | 11.2 | 0.78 (≈ 1.13 µM) | 12.3 | 1.56 (≈ 2.26 µM) | –
11 | COc1c(OCCCCN2CCCC2)cc2oc3cc(OCCCCN4CCCC4)c(CC=C(C)C)c(O)c3c(=O)c2c1CC=C(C)C | 25 | 6.63 | 16 | 11.3 | 1.56 (≈ 2.36 µM) | 16 | 1.56 (≈ 2.36 µM) | –
12 | COc1c(OCCCCn2cccn2)cc2oc3cc(OCCCCn4cccn4)c(CC=C(C)C)c(O)c3c(=O)c2c1CC=C(C)C | > 200 | – | – | 2.52 | > 200 | – | > 200 | logP [2]: 9.28
